Measurements reported in PubChem BioAssay AID1556 (The Scripps Research Institute Molecular Screening Center, 2009).
Hit rate of the full screen: of about 290,000 compounds, about 1,300 (0.45%) were called active. The sample as a whole holds a higher share of actives than the screen did. Unmarked numbers belong to inactive results.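 How the source made its calls: active means inhibition above the mean plus 3 SD of all compounds in the same screening run (cut at about 4.5% in these data); inactive means the rest.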

test system: metallo-beta-lactamase IMP-1 (Pseudomonas aeruginosa); assay: inhibition of IMP-1 nitrocefin hydrolysis – biochemical, epi-absorbance readout, Pseudomonas aeruginosa enzyme, primary screen (AID 1556); details: purified IMP-1, nitrocefin hydrolysis, epi-absorbance fluorescence; at 5.6 µM; stronger effect = higher value;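 further: 0% = IMP-1 with DMSO and 100% = DMSO wells lacking enzyme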
Procedure, shortened: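 Assay system: purified IMP-1; Quantity: IMP-1 0.2 nM before substrate addition; Medium: HEPES buffer pH 7.1 with ZnSO4 and Brij 35; Incubation: 15 min enzyme–compound preincubation, then 25 min nitrocefin reaction, 25 °C; Signal: fluorescence quenching readout, ex 480/em 530 nm; Controls: DMSO with and without IMP-1; Repeats: singlicate testing.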

Compound | inhibition
CN(CC1CCCO1)S(=O)(=O)c1ccc(C(=O)Nc2ccc(F)cc2)cc1 (centres undefined) | -2.19%
CCOC(=O)c1cc2cc3ccccc3cc2oc1=O | 0.55%
CSc1ccc(S(=O)(=O)N2CCC(C(=O)NCc3ccncc3)CC2)cc1 | -1.8%
Cc1cccc2c1cnn2C(=O)CCC(=O)NC1CCCCC1 | -3.55%
O=[N+]([O-])c1ccc(N2CCN(c3ccc(F)cc3)CC2)cn1 | -0.39%
Cc1cccc(N2CCN(C(=O)c3cccc(N4C(=O)C5C6C=CC(C6)C5C4=O)c3)CC2)c1C (centres undefined) | -2.92%
COc1ccc(Cl)cc1NC(=O)CCS(=O)(=O)c1ccc(Br)cc1 | 9.04% (active)
Cc1cc(NC(=O)Nc2ccccc2[N+](=O)[O-])no1 | -1.98%
COc1ccc(CC(NC(C)=O)C(=O)NC2CCN(C(=O)C3CC3)CC2)cc1OC (centres undefined) | -2.45%
Cc1ccc(C(=O)O)cc1-c1ccc(/C=C2\SC(=O)N(CC(=O)Nc3ccc4c(c3)OCO4)C2=O)o1 | 8.27% (active)
CCc1ccc(OCC(=O)NCC(c2ccc(Cl)cc2)N2CCCCC2)cc1 (centres undefined) | -1.02%
CC1=C(C(=O)Nc2ccccc2)C(c2ccco2)C(C#N)=C(SCC(N)=O)N1 (centres undefined) | -0.1%
NS(=O)(=O)c1ccc(NC(=O)COC(=O)c2cc3ccccc3oc2=O)cc1 | -1.27%
Cc1c(CCC(=O)O)c(=O)oc2c(C)c(OCc3ccccc3Cl)ccc12 | 11.5% (active)
COc1ccc(OC)c(S(=O)(=O)N2CCCC(C(=O)NCCc3ccccc3)C2)c1 (centres undefined) | -0.65%
CC1=C(C(=O)OCC2CCCCC2)C(c2ccc(F)cc2)NC(=O)N1 (centres undefined) | 28.3% (active)
O=C(NCc1ccncc1)C(=O)NCC1OCCN1S(=O)(=O)c1ccc(Br)cc1 (centres undefined) | -1.07%
CN(C)/N=C/c1cc(Cl)cc([N+](=O)[O-])c1O | 4.62% (active)
O=C(CCS(=O)(=O)c1ccc(Br)cc1)NCCc1ccc(Cl)cc1 | 0.69%
CCOc1cc(NC(=O)Nc2ccccc2)c(OCC)cc1NC(=O)CC | 1.47%
